In ChEMBL document CHEMBL1799953, “Backbone cyclic peptide inhibitors of protein kinase B (PKB/Akt)” (J Med Chem, 2011):
*1 amine or outer side, *2 acyl side, *3 side chain or, on linkers, in order; H or OH if unused. Where a SMILES comes first, the peptide text is derived from it. Bridges are numbered along the chain shown (N, C = ends). [ ]: non-standard residue; d: D form. N(6-aminohexyl)Gly = O=C(CN(CCCCCCN[*:3])[*:1])[*:2]; NGly(3-aminopropyl) = O=C(CN(CCCN[*:3])[*:1])[*:2]; N(2-Aminoethyl)Gly = O=C(CN(CCN[*:3])[*:1])[*:2]; Gly(N-(CH2)6NH2) = NCCCCCCNCC(=O)O; Gly(N-2-aminoethyl) = NCCNCC(=O)O; Gly(N(CH2)3NH2) = NCCCNCC(=O)O; hLeu = CC(C)CC[C@H](N)C(=O)O; Nva = CCC[C@H](N)C(=O)O; Dap = NC[C@H](N)C(=O)O; CO = O=C([*:1])[*:2]; Nlys = NCCCCNCC(=O)O

Assays:
[1] = target: T1, RAC-alpha serine/threonine-protein kinase (Homo sapiens, UniProt P31749); assay: Inhibition of Akt using RPRTSSF peptide and [gamma32]ATP by cell-free radioactive assay
T1 sequence (P31749 whole entry): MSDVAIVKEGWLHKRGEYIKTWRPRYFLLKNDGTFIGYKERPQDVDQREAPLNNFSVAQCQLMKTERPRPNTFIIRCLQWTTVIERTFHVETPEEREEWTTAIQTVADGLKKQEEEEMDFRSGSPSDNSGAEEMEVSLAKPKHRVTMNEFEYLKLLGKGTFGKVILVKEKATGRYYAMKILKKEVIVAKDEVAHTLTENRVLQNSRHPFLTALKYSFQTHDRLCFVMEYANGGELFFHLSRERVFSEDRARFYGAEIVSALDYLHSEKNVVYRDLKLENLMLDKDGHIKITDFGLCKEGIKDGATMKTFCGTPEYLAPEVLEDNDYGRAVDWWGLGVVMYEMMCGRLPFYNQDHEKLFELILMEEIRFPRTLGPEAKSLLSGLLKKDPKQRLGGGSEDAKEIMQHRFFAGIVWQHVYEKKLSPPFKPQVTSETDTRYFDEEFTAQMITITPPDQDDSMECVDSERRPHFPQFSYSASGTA
Outline: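 Same reaction: HisΔPHPKBEEEFlag (0.005 units), 50 mM Hepes pH 7.4, 0.1 mM EGTA, 0.1% 2-mercaptoethanol, 10 mM magnesium acetate, 3 μM RPRTSSF, 10 μM [γ32P]ATP. Peptide stock concentration determined by UV spectrophotometry; reference peptide run in every assay.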

[2] = target: T1, RAC-alpha serine/threonine-protein kinase; assay: Inhibition of Akt using RPRTSSF peptide and [gamma32]ATP at 0.625 uM by cell-free radioactive assay relative to control

Row | SMILES | IC50 [1] [nM] | inhibition [2] [%]
1 | CCC[C@H](NC(=O)[C@H](CCCNC(=N)N)NC(=O)[C@@H]1CCCN1C(=O)[C@@H](N)CCCNC(=N)N)C(=O)N[C@@H](Cc1ccc(O)cc1)C(=O)N[C@@H](CN)C(=O)N[C@@H](CCC(C)C)C(N)=O | – | 36
2 | CCC[C@@H]1NC(=O)[C@H](CCCNC(=N)N)NC(=O)CNCCCCNC(=O)NCCN(CC(N)=O)C(=O)[C@H](CCC(C)C)NC(=O)[C@H](CN)NC(=O)[C@H](Cc2ccc(O)cc2)NC1=O (H-[Nlys]R[Nva]Y[Dap][hLeu][N(2-Aminoethyl)Gly]-NH2; linker 1-7 via CO) | – | 32
3 | CCC[C@@H]1NC(=O)[C@H](CCCNC(=N)N)NC(=O)CNCCNC(=O)NCCN(CC(N)=O)C(=O)[C@H](CCC(C)C)NC(=O)[C@H](CN)NC(=O)[C@H](Cc2ccc(O)cc2)NC1=O (H-[N(2-Aminoethyl)Gly]R[Nva]Y[Dap][hLeu][N(2-Aminoethyl)Gly]-NH2; linker 1-7 via CO) | 390 | 64
4 | CCC[C@@H]1NC(=O)[C@H](CCCNC(=N)N)NC(=O)CNCCCNC(=O)NCCN(CC(N)=O)C(=O)[C@H](CCC(C)C)NC(=O)[C@H](CN)NC(=O)[C@H](Cc2ccc(O)cc2)NC1=O (H-[NGly(3-aminopropyl)]R[Nva]Y[Dap][hLeu][N(2-Aminoethyl)Gly]-NH2; linker 1-7 via CO) | 240 | 84
5 | CCC[C@H](NC(=O)[C@H](CCCNC(=N)N)NC(=O)CN(CCCCCCN)C(=O)[C@@H](N)CCCNC(=N)N)C(=O)N[C@@H](Cc1ccc(O)cc1)C(=O)N[C@@H](CN)C(=O)N[C@@H](CCC(C)C)C(=O)N(CCCCCCN)CC(N)=O (H-R[Gly(N-(CH2)6NH2)]R[Nva]Y[Dap][hLeu][Gly(N-(CH2)6NH2)]-NH2) | – | 57
6 | CCC[C@@H]1NC(=O)[C@H](CCCNC(=N)N)NC(=O)CNCCCCCCNC(=O)NCCN(CC(N)=O)C(=O)[C@H](CCC(C)C)NC(=O)[C@H](CN)NC(=O)[C@H](Cc2ccc(O)cc2)NC1=O (H-[N(6-aminohexyl)Gly]R[Nva]Y[Dap][hLeu][N(2-Aminoethyl)Gly]-NH2; linker 1-7 via CO) | – | 26
7 | CCC[C@H](NC(=O)[C@H](CCCNC(=N)N)NC(=O)CN(CCCCCCN)C(=O)[C@@H](N)CCCNC(=N)N)C(=O)N[C@@H](Cc1ccc(O)cc1)C(=O)N[C@@H](CN)C(=O)N[C@@H](CCC(C)C)C(=O)N(CCCN)CC(N)=O (H-R[Gly(N-(CH2)6NH2)]R[Nva]Y[Dap][hLeu][Gly(N(CH2)3NH2)]-NH2) | 110 | 87
8 | CCC[C@H](NC(=O)[C@H](CCCNC(=N)N)NC(=O)CN(CCCCN)C(=O)[C@@H](N)CCCNC(=N)N)C(=O)N[C@@H](Cc1ccc(O)cc1)C(=O)N[C@@H](CN)C(=O)N[C@@H](CCC(C)C)C(=O)N(CCCCCCN)CC(N)=O (H-R[Nlys]R[Nva]Y[Dap][hLeu][Gly(N-(CH2)6NH2)]-NH2) | – | 60
9 | CCC[C@H](NC(=O)[C@H](CCCNC(=N)N)NC(=O)CN(CCCCCCN)C(=O)[C@@H](N)CCCNC(=N)N)C(=O)N[C@@H](Cc1ccc(O)cc1)C(=O)N[C@@H](CN)C(=O)N[C@@H](CCC(C)C)C(=O)N(CCCCN)CC(N)=O (H-R[Gly(N-(CH2)6NH2)]R[Nva]Y[Dap][hLeu][Nlys]-NH2) | – | 88

More lines, now with the values ahead:

Row | IC50 [1] [nM] | inhibition [2] [%] | SMILES
10 | 150 | 91 | CCC[C@H](NC(=O)[C@H](CCCNC(=N)N)NC(=O)CN(CCCCN)C(=O)[C@@H](N)CCCNC(=N)N)C(=O)N[C@@H](Cc1ccc(O)cc1)C(=O)N[C@@H](CN)C(=O)N[C@@H](CCC(C)C)C(=O)N(CCCN)CC(N)=O (H-R[Nlys]R[Nva]Y[Dap][hLeu][Gly(N(CH2)3NH2)]-NH2)
11 | – | 76 | CCC[C@H](NC(=O)[C@H](CCCNC(=N)N)NC(=O)CN(CCN)C(=O)[C@@H](N)CCCNC(=N)N)C(=O)N[C@@H](Cc1ccc(O)cc1)C(=O)N[C@@H](CN)C(=O)N[C@@H](CCC(C)C)C(=O)N(CCCN)CC(N)=O (H-R[Gly(N-2-aminoethyl)]R[Nva]Y[Dap][hLeu][Gly(N(CH2)3NH2)]-NH2)
12 | – | 83 | CCC[C@H](NC(=O)[C@H](CCCNC(=N)N)NC(=O)CN(CCCCCCN)C(=O)[C@@H](N)CCCNC(=N)N)C(=O)N[C@@H](Cc1ccc(O)cc1)C(=O)N[C@@H](CN)C(=O)N[C@@H](CCC(C)C)C(=O)N(CCN)CC(N)=O (H-R[Gly(N-(CH2)6NH2)]R[Nva]Y[Dap][hLeu][Gly(N-2-aminoethyl)]-NH2)
13 | – | 76 | CCC[C@H](NC(=O)[C@H](CCCNC(=N)N)NC(=O)CN(CCCN)C(=O)[C@@H](N)CCCNC(=N)N)C(=O)N[C@@H](Cc1ccc(O)cc1)C(=O)N[C@@H](CN)C(=O)N[C@@H](CCC(C)C)C(=O)N(CCN)CC(N)=O (H-R[Gly(N(CH2)3NH2)]R[Nva]Y[Dap][hLeu][Gly(N-2-aminoethyl)]-NH2)
14 | – | 57 | CCC[C@H](NC(=O)[C@H](CCCNC(=N)N)NC(=O)CN(CCN)C(=O)[C@@H](N)CCCNC(=N)N)C(=O)N[C@@H](Cc1ccc(O)cc1)C(=O)N[C@@H](CN)C(=O)N[C@@H](CCC(C)C)C(=O)N(CCN)CC(N)=O (H-R[Gly(N-2-aminoethyl)]R[Nva]Y[Dap][hLeu][Gly(N-2-aminoethyl)]-NH2)
15 | 130 | 90 | CCC[C@H](NC(=O)[C@H](CCCNC(=N)N)NC(=O)CN(CCCN)C(=O)[C@@H](N)CCCNC(=N)N)C(=O)N[C@@H](Cc1ccc(O)cc1)C(=O)N[C@@H](CN)C(=O)N[C@@H](CCC(C)C)C(=O)N(CCCN)CC(N)=O (H-R[Gly(N(CH2)3NH2)]R[Nva]Y[Dap][hLeu][Gly(N(CH2)3NH2)]-NH2)
16 | 130 | 91 | CCC[C@H](NC(=O)[C@H](CCCNC(=N)N)NC(=O)CN(CCCCN)C(=O)[C@@H](N)CCCNC(=N)N)C(=O)N[C@@H](Cc1ccc(O)cc1)C(=O)N[C@@H](CN)C(=O)N[C@@H](CCC(C)C)C(=O)N(CCCCN)CC(N)=O (H-R[Nlys]R[Nva]Y[Dap][hLeu][Nlys]-NH2)
17 | 128 | 96 | CCC[C@H](NC(=O)[C@H](CCCNC(=N)N)NC(=O)CN(CCCN)C(=O)[C@@H](N)CCCNC(=N)N)C(=O)N[C@@H](Cc1ccc(O)cc1)C(=O)N[C@@H](CN)C(=O)N[C@@H](CCC(C)C)C(=O)N(CCCCN)CC(N)=O (H-R[Gly(N(CH2)3NH2)]R[Nva]Y[Dap][hLeu][Nlys]-NH2)
18 | – | 84 | CCC[C@H](NC(=O)[C@H](CCCNC(=N)N)NC(=O)CN(CCCCN)C(=O)[C@@H](N)CCCNC(=N)N)C(=O)N[C@@H](Cc1ccc(O)cc1)C(=O)N[C@@H](CN)C(=O)N[C@@H](CCC(C)C)C(=O)N(CCN)CC(N)=O (H-R[Nlys]R[Nva]Y[Dap][hLeu][Gly(N-2-aminoethyl)]-NH2)
19 | – | 84 | CCC[C@H](NC(=O)[C@H](CCCNC(=N)N)NC(=O)CN(CCN)C(=O)[C@@H](N)CCCNC(=N)N)C(=O)N[C@@H](Cc1ccc(O)cc1)C(=O)N[C@@H](CN)C(=O)N[C@@H](CCC(C)C)C(=O)N(CCCCN)CC(N)=O (H-R[Gly(N-2-aminoethyl)]R[Nva]Y[Dap][hLeu][Nlys]-NH2)
